Bioassay records deposited in PubChem BioAssay by Sanford-Burnham Center for Chemical Genomics.
Hits are enriched below; roughly 2.4% of the tested compounds scored in any of these assays.
DNMT1 block: human DNMT1 methyltransferase inhibitors, primary screen, biochemical, molecular beacon, fluorescence, HinP1I cleavage, uHTS | inhibition (reported as % activation of signal), % at 10 µM | 360,000 compounds, 0.83% hits | DNA (cytosine-5)-methyltransferase 1 (Homo sapiens), P26358; in the data active = inhibition above about 50%
LMPTP block: LMPTP phosphatase inhibitors, primary screen, biochemical, fluorescence intensity, uHTS | 360,000 compounds, 0.22% hits | inhibition, % at 20 µM | recombinant LMPTP-A, OMFP fluorogenic substrate | AID 651560, 2012;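 active = compounds that cut the enzyme signal by at least half of the control window in the single-dose screen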
Target sequence (P24666 whole entry, looked up): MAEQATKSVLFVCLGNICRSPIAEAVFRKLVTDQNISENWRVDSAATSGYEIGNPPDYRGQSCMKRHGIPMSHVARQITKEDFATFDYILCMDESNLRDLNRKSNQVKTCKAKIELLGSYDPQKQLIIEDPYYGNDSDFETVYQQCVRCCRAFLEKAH
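Assay system: LMPTP-A phosphatase enzyme | Input: 0.625 nM enzyme | Also added: Fluorogenic phosphatase substrate OMFP at 400 µM final | Compound dosing: One test concentration per compound, 20 µM, with 3% DMSO overall | Schedule: 50 min enzyme reaction at room temperature, protected from light | Signal: Fluorescence intensity | Benchmarks: no-enzyme and uninhibited controls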
SUMO1-SIM PPI: modulators of SUMO1 protein-protein interactions, primary screen, biochemical, uHTS; SUMO1 binding to a labelled peptide, TR-FRET, 1 h; inhibition, % at 20 µM; 360,000 compounds, 0.33% hits; in the data active = inhibition above about 37%
Target sequence (P63165 whole entry, looked up): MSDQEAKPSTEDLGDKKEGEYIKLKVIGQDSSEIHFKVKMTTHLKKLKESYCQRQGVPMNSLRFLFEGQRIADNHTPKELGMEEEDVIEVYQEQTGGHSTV
NadD inh: inhibitors of S. aureus NadD, primary screen, biochemical, colorimetric, uHTS | Nicotinate-nucleotide adenylyltransferase NadD (Staphylococcus aureus N315) | purified NadD enzyme, colorimetric absorbance read-out | inhibition, % at 20 µM | 360,000 compounds, 0.78% hits; in the data active = inhibition above about 26%
STEP inh: STEP phosphatase inhibitors, primary screen, biochemical, fluorescence intensity, uHTS; recombinant STEP, OMFP fluorogenic substrate; inhibition, % at 20 µM; 360,000 compounds, 0.25% hits;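 active = inhibition at 20 µM, scaled per plate between control wells, above about 37%, limit read from the data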
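System: STEP (striatal-enriched tyrosine phosphatase) enzyme, cell-free; medium: Bis-Tris pH 6.0 buffer with DTT, detergent; dosing: 20 µM, 1% DMSO; times: reaction 20 min, ambient temperature; detection: fluorescence, 480/540 nm; read-out basis: normalized % inhibition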
Scp-1 inhibitor: Scp-1 phosphatase inhibitors, primary screen, biochemical, colorimetric, uHTS; Carboxy-terminal domain RNA polymerase II polypeptide A small phosphatase 1 (Homo …; Recombinant Scp1, phosphopeptide, malachite green phosphate absorbance; inhibition, % at 20 µM; 340,000 compounds, 0.88% hits;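 active = inhibition above about 50% at 20 µM, limit read from the data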
Target sequence (Q9GZU7 76-261 limits assumed): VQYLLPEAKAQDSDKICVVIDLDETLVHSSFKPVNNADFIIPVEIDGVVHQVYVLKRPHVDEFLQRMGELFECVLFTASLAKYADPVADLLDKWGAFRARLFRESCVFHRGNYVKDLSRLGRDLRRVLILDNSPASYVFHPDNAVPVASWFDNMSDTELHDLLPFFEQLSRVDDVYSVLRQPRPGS
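Times: enzyme reaction 45 min at room temperature, colour 5 min, stabilisation 30 min. Material: SCP-1 catalytic fragment, aa 76-261. Medium: Acidic Tris acetate buffer with magnesium and detergent. Signal: colorimetric free-phosphate detection, absorbance 630 nm. Read-out basis: % inhibition of SCP-1 phosphate liberation. Reagent: Phosphorylated 17-residue peptide substrate.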
Scp1 confirm: Scp-1 phosphatase inhibitors, retest, confirmation, biochemical, colorimetric, single concentration | shares compounds with Scp-1 inhibitor | recombinant SCP-1 catalytic domain, phosphate release, malachite green absorbance | inhibition, % at 20 µM | 2,500 compounds, 61% hits | AID 540281, 2011
MG interference: colorimetric readout interference by compounds, confirmation, artefact control for Scp-1 inhibitor project, biochemical, single concentration; apparent inhibition (interference), % at 20 µM; Colorimetric interference counterscreen, malachite green absorbance 630 nm; AID 540313, 2011; 2,500 tested, under 10 active; shares compounds with Scp-1 inhibitor;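 also: compounds added after enzyme reaction finished so only phosphate colour detection is probed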
Scp-1 Tm shift: Scp-1 binding by thermal shift, confirmation, orthogonal assay for Scp-1 inhibitor project, biophysical, differential scanning fluorimetry; shares compounds with Scp-1 inhibitor; thermal shift relative to vanadate control, % at 40 µM; 1,500 compounds, 25% hits; Recombinant SCP1, Sypro Orange thermal shift Tm;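 active = substances whose mean melting-temperature shift, as a percentage of the reference inhibitor's shift, reaches about 5.3%, limit read from the data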
Of the large screens only hits and unclear results are named; the others gave an inactive call (follow-up assays come after a bar, where shown).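 The calls were made as follows, unless noted: active = inhibition of at least 30% at 20 µM; inactive = the rest.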

O=C(CSc1nnc2c(n1)[nH]c1ccccc12)Nc1nncs1	none
Cn1c(SCC(=O)Nc2ncc(C(F)(F)F)cc2Cl)nnc1-c1ccc(Cl)cc1	Scp-1 inhibitor 62 | Scp1 confirm inactive | MG interference inactive
Cc1cccc(NC(=O)CNC(=O)[C@H]2O[C@@H](n3ccc(=O)[nH]c3=O)[C@H](O)[C@@H]2O)c1C	none (no result: Scp-1 inhibitor)
CN(Cc1ccccc1)c1nc2c(c(=O)n(C)c(=O)n2C)n1CCCc1ccccc1	none
O=C(NCCCn1ncc2ccccc21)c1cc(COc2c(F)cccc2F)on1	none
Cc1ccccc1NC(=O)CN1C(=O)N/C(=C\c2ccccc2OCc2ccc(C(=O)O)cc2)C1=O	Scp-1 inhibitor 102.6 | Scp1 confirm 83.1 | MG interference inactive | Scp-1 Tm shift inactive
COc1ccccc1NC(C)=[N+](C)CCNS(=O)(=O)c1ccc(Cl)cc1	Scp-1 inhibitor 95.7 | Scp1 confirm 80.7 | MG interference inactive | Scp-1 Tm shift inactive
CCCCCCCCC(=O)O	none
CCN1C(=O)C(CC(=O)NC2CCCCC2)N(CC)C1=O (centres undefined)	none
CCOc1ccc(C(=O)N[C@H](C(=O)Nc2cccc(S(=O)(=O)N3CCOCC3)c2)C(C)C)cc1	none
O=C(c1cc2nc(-c3ccc(F)cc3)cc(C(F)(F)F)n2n1)N1CCOCC1	Scp-1 inhibitor 53.0 | Scp1 confirm inactive | MG interference inactive
Fc1ccc(NC(=S)N/N=C/c2ccc(F)c(F)c2)cc1	none
COc1ccc(-n2nc3c(N4CCC(C(=O)NCc5ccccc5C)CC4)nnc(C)c3c2C)cc1	none
COCCCn1c(=NC(=O)c2ccccc2)c(C#N)cc2c(=O)n3cccc(C)c3nc21	none
O=C(CCCc1nc(-c2ccccc2)no1)Nc1cccnc1	none
O=C1NN(c2ccccc2)C(=O)C1=Cc1ccccc1O	none (no result: Scp-1 inhibitor)
O=c1c2c(nc3cc(-c4ccc(Cl)cc4)[nH]n13)CCS2	LMPTP block 61.3, Scp-1 inhibitor 83.8 | Scp1 confirm 30.6 | MG interference inactive | Scp-1 Tm shift inactive
Cc1ccc2nc(/C(C#N)=C/c3ccc(O)c(O)c3)[nH]c2c1	none
O=C(CN1C(=O)CCSc2ccc(S(=O)(=O)N3CCOCC3)cc21)Nc1ccccc1Cl	Scp-1 inhibitor 60.5 | Scp1 confirm 46.1 | MG interference inactive | Scp-1 Tm shift inactive
CC(=O)c1c(C)n(C)c2ccc(OC(=O)c3ccc([N+](=O)[O-])cc3)cc12	Scp-1 inhibitor 58.9 | Scp1 confirm inactive | MG interference inactive
COc1cccc(CNc2nc(NC(C)C)nc3ccsc23)c1OC	none (no result: Scp-1 inhibitor)
Cc1ccc2c(c1)C1OCCC1C1N2C(=O)C2C(C(=O)O)C3C=CC21O3 (centres undefined)	Scp-1 inhibitor 77 | Scp1 confirm 34 | MG interference inactive | Scp-1 Tm shift inactive
O=S(=O)(Nc1ccc(-c2nc3cccnc3s2)cc1)c1ccc(Cl)s1	none
Cc1c(/C=C2\SC(=O)N(CC(=O)Nc3ccc4c(c3)OCO4)C2=O)c2ccccc2n1C	none
O=C1NC2c3c(Cl)sc(Cl)c3C(=O)C2O1 (centres undefined)	DNMT1 block 91, Scp-1 inhibitor 79 | Scp1 confirm 71 | MG interference inactive | Scp-1 Tm shift 18
COc1ccc(/C=C2\SC(=S)N(CCC(=O)Nc3ccccc3C(=O)O)C2=O)cc1	none
O=C(COC(=O)CNC(=O)c1ccccc1F)Nc1ccc2[nH]c(=O)[nH]c2c1	none
CN(C)CCOc1ccccc1-c1ccccc1	Scp-1 inhibitor 76 | Scp1 confirm inactive | MG interference inactive
Clc1cc(CSc2ccccc2)nc(-c2ccccc2)n1	Scp-1 inhibitor 61.4 | Scp1 confirm 35.7 | MG interference inactive | Scp-1 Tm shift inactive
COc1ccc([C@@H]2CC(=O)c3c(O)cc(O[C@@H]4O[C@H](CO[C@@H]5O[C@@H](C)[C@H](O)[C@@H](O)[C@H]5O)[C@@H](O)[C@H](O)[C@H]4O)cc3O2)cc1O	Scp-1 inhibitor 62.1 | Scp1 confirm 39.4 | MG interference inactive | Scp-1 Tm shift inactive
Cc1ccc(C(=O)NN=Cc2ccc3c(c2)OCO3)cc1	none
COc1ccccc1-c1nnc2sc(-c3cnccn3)nn12	Scp-1 inhibitor 70.2 | Scp1 confirm 55.9 | MG interference inactive | Scp-1 Tm shift 5.8
CCc1ccc(C(O)c2ncc(-c3cccc(C(F)(F)F)c3)[nH]2)cc1 (centres undefined)	none (no result: Scp-1 inhibitor)
CC(C)(C)c1ccc2c(c1)OC(C(=O)N/N=C/c1ccc([N+](=O)[O-])o1)CO2 (centres undefined)	Scp-1 inhibitor 108 | Scp1 confirm 64 | MG interference inactive | Scp-1 Tm shift inactive
N[C@@H](C(=O)N[C@@H]1C(=O)N2C(C(=O)O)=C(Cl)CS[C@H]12)c1ccccc1	Scp-1 inhibitor 57.2 | Scp1 confirm 59.9 | MG interference inactive | Scp-1 Tm shift 7.4
Cc1ccccc1N=C1NC(=O)/C(=C/c2cccn2-c2cccc(C(=O)O)c2)S1	Scp-1 inhibitor 65.8 (no result: DNMT1 block, LMPTP block, SUMO1-SIM PPI, NadD inh, STEP inh) | Scp1 confirm 65.4 | MG interference inactive | Scp-1 Tm shift inactive
COc1cc(/C=C2/C(=O)NN(c3ccc(C)c(Cl)c3)C2=O)cc([N+](=O)[O-])c1O	STEP inh 85.7, Scp-1 inhibitor 61.3 | Scp1 confirm 73.7 | MG interference inactive | Scp-1 Tm shift 568.6
CCOc1cc(/C=N/n2nnnc2N)ccc1OCc1c(C)no[n+]1[O-]	none
CCOC(=O)c1c(NC(=O)CSc2nnc(C)c(=O)[nH]2)sc2c1CCCC2	none
